Assay outcomes: PubChem BioAssay, The Scripps Research Institute Molecular Screening Center
Many of the other results were omitted from the sample, so hits are more common in it than they were.
RORa inhibitor – inhibitors of orphan receptor RORA, primary screen, cell-based, luminescence | hit rate 0.43% among 65,000 | AID 561, 2006 | CHO-K1 Gal4-RORA LBD luciferase reporter | inhibition, % at 10 µM;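 active = inhibition above the mean of all tested compounds plus 3 SD, cut at about 52% in these data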;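 also: 0% = RORA-transfected cells with DMSO and 100% = mock-transfected cells lacking RORA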
Target sequence (P35398 whole entry, looked up, the tested form may be a part): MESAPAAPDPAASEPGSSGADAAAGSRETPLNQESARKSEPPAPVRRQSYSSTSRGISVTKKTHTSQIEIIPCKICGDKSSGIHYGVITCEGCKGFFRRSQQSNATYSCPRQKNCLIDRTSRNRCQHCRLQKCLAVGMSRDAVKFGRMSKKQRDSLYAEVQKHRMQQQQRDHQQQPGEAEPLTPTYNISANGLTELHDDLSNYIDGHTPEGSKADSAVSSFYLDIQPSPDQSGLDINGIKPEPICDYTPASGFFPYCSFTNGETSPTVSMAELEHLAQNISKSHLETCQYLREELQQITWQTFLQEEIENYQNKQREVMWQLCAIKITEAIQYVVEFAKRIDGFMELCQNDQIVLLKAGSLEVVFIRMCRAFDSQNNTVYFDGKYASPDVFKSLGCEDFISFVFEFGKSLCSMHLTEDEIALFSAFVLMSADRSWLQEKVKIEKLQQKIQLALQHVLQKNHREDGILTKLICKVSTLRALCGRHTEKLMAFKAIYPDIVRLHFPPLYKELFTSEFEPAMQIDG
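test system = CHO-K1 Gal4-RORA LBD luciferase reporter cells | dosing = 10 µM single point | times = 20 h compound treatment, 37 °C | signal = luciferase luminescence | read-out = % inhibition of basal luciferase versus +RORA/-RORA DMSO controls | benchmarks = mock-transfected cells as 100%, +RORA DMSO cells as 0% | replicates = tested once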
Numbers without * were called inactive.

SMILES | RORa inhibitor
O=C(Cn1ccc2ccccc2c1=O)N1CCN(Cc2ccc3c(c2)OCO3)CC1 | -8.0
CC1CCN(C(=O)CSc2ccc3nnc(-c4ccccc4)n3n2)CC1 | 7.9
CC1(C)N=C(c2ccc(Cl)cc2Cl)C(=O)N1 | -8.9
COc1ccc(CCNc2nnc(Sc3nnnn3-c3ccccc3)s2)cc1OC | 68.9*
COc1ccc(C(=O)Nn2c(SCC(=O)NCC3CCCO3)nc3ccccc3c2=O)cc1 (stereo not drawn) | 67.4*
CCCc1cc(=O)[nH]c(Nc2ccc(OC)c(Cl)c2)n1 | 6.2
CCc1ccc(S(=O)(=O)NCc2csc(C)n2)s1 | -2.8
O=C(O)c1ccc(COc2ccc(CO)cc2Cl)cc1 | -4.9
COCCn1nnnc1C(c1ccc(C)cc1)N1CCN(Cc2ccc3c(c2)OCO3)CC1 (stereo not drawn) | 9.0
Cc1cnc(NC(=O)COc2ccccc2Cl)s1 | 73.5*
CCOC(=O)Cc1csc(SCc2nc3ccccc3c(=O)[nH]2)n1 | -18.0
O=C(CSc1nnc(Cn2nnc3ccccc32)o1)N(Cc1ccc(F)cc1)c1ccccc1 | 71.3*
Nc1nc(CSc2nc3ccccc3s2)nc(N2CCCCC2)n1 | -14.1
COc1ccc(Cc2nc(-c3cccs3)no2)cc1OC | -9.6
O=C(COc1ccccc1)Nc1nc2ccccc2[nH]1 | -55.2
COc1ccc(CCNC(=O)C2CCCN(C(=O)N(C)C)C2)c(OC)c1 (stereo not drawn) | -14.2
CCOC(=O)C1CCN(c2ncnc3c2cnn3-c2ccc(Cl)cc2)CC1 | 66.5*
CCC(=O)Nc1c(OC(=O)CC)ccc2c(C)cc(=O)oc12 | -2.6
CC1CCc2c(sc(NC(=O)c3noc4c3CCCC4)c2C(N)=O)C1 (stereo not drawn) | -100.8
C=CCn1c(SCC(=O)Nc2nccs2)nnc1-c1cc2cccc(OC)c2o1 | 9.6
O=C(Nc1ccc(N2CCOCC2)cc1)c1cnsn1 | 68.8*
Cc1ccc(-n2ncc3c(NCc4ccccc4)ncnc32)cc1 | -60.9
O=c1cc(-c2c(F)c(F)c(F)c(F)c2F)oc2c(F)c(F)c(F)c(F)c12 | 83.9*
O=C(Nc1ncnc2c1ncn2C1OC(COC(=O)c2ccccc2)C(F)C1O)c1ccccc1 (stereo not drawn) | 8.5
Cc1ccc(S(=O)(=O)c2nc(-c3cccs3)oc2SCC(N)=O)cc1 | -8.7
SMILES | RORa inhibitor
CCOc1ccc(-c2nc(-c3ccccc3)no2)cc1OCC | -49.4
COc1cccc(Cn2c(NCc3ccco3)nc3c2c(=O)n(C)c(=O)n3C)c1 | 62.2*
O=C(Nc1nc(-c2ccccn2)cs1)c1ccc(Cl)s1 | 64.9*
CCC1SC2=NC(C)=C(C(=O)OC)C(c3cccs3)N2C1=O (stereo not drawn) | -7.1
CCC1CCCCN1CCCNC(=O)COc1cc(=O)n(C)c2ccccc12 (stereo not drawn) | -3.8
CCc1ccc(NC(=O)N(CCCN2CCOCC2)C(C)c2cc3cccc(OC)c3o2)cc1 (stereo not drawn) | 5.2
Cc1ccc(-c2cnc(NC(=O)CCC(=O)N3CCCCC3)n2C)cc1 | 76.6*
COc1ccc(S(=O)(=O)NCc2ccco2)cc1-c1nnc2c3ccccc3c(C)nn12 | 7.1
Cc1ccc(-c2nc(CS(=O)CC(=O)NCc3ccccc3)c(C)o2)cc1 (stereo not drawn) | -13.0
COc1ccc(-n2c(SCC#N)nnc2-c2ccc(NS(=O)(=O)c3ccc(C)cc3)cc2)cc1 | -6.9
CCCOc1ccc(N2CC(C(=O)Nc3ncccc3C)CC2=O)cc1 (stereo not drawn) | 19.2
COc1ccc(-c2nc(CSCC(=O)N3CCc4ccccc43)c(C)o2)cc1OC | 6.6
c1ccc(-c2noc(C3CCCCC3)n2)nc1 | -60.7
Clc1ccc(-c2nn3c(Cn4cnc5ccccc54)nnc3s2)c(Cl)c1 | 1.3
O=C(NCCCn1ccnc1)c1csc2ccccc12 | 3.7
O=C(CSCCO)Nc1cc(C(F)(F)F)ccc1Cl | 12.8
CCOc1ccc(CCNC(=O)C(O)c2ccccc2)cc1 (stereo not drawn) | 3.2
O=C(NCc1cccs1)c1noc2c1CCCC2 | -55.1
Cc1ccc(C)n1-n1c(C)nc2sc3c(c2c1=O)CCCCC3 | 9.9
CC(NC(=O)Nc1nnc(C(F)(F)F)s1)(C(F)(F)F)C(F)(F)F | 94.5*
COc1cccc2c1C(=O)c1c(O)c3c(c(O)c1C2=O)C[C@@](O)(C(C)=O)C[C@@H]3O[C@H]1C[C@H](N)[C@H](O)[C@H](C)O1 | 77.5*
CCCCOc1ccccc1NC(=O)CSc1nnnn1C(C)(C)C | 2.2
C=CCSc1nncn1/N=C/c1ccc(OC)cc1 | -90.8
COc1ccc(CCNC(=O)C2CCCN(S(C)(=O)=O)C2)cc1OC (stereo not drawn) | 13.8
CC(=O)Nc1ccc(-n2c(C)nc(=O)c(-c3ccccc3)c2C)cc1 | 10.2
SMILES | RORa inhibitor
CCc1nnc2sc(-c3ccc(NC(=O)c4ccc5c(c4)OCCO5)cc3)nn12 | -9.1
CCCCOc1ncnc2c1[nH]c1ccc(F)cc12 | 70.4*
Brc1cccc(C2CC(c3ccccc3)n3nnnc3N2)c1 (stereo not drawn) | -5.1
CCOc1ccccc1C(=O)Nc1ccc(-c2nnc(-c3ccc(C)cc3)o2)cc1 | 10.8
Cc1cc(NC(=O)c2noc3c2CCCCC3)no1 | -58.4
COc1cccc(C2C(C(=O)Nc3ccc(C)cc3C)=C(C)Nc3ncnn32)c1OC (stereo not drawn) | 14.0
CCOC(=O)NCCc1c(C)nc2c(c(C)nn2C(C)(C)C)c1C | 11.5
